Reference: ChEMBL document CHEMBL6074622, “8-l-Cystinyl Bis(1,8-diazaspiro[4.5]decane) as an Orally Bioavailable l-Cystine Crystallization Inhibitor for Cystinuria” (ACS Med Chem Lett, 2024)

Columns and labels:
Cystine [1] = test: Inhibition of L-cystine crystallization in aqueous solution assessed as ratio of step velocity in presence of compound to step velocity measured initially in absence of compound at 15 uM by atomic force microscopic analysis
In short: (§1)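 AFM on the {0001} face of L-cystine crystals. Crystals were regrown for 20 min under flowing supersaturated 2 mM L-cystine (20 mL/h). {1010} step velocity was measured without inhibitor (V0), then with inhibitor at 15, 30 or 45 μM (V). Images were taken about 25 min after inhibitor injection. Result reported as a V/V0 range.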

Cystine [2] = test: Inhibition of L-cystine crystallization in aqueous solution assessed as ratio of step velocity in presence of compound to step velocity measured initially in absence of compound at 30 uM by atomic force microscopic analysis; in short: as §1
Cystine [3] = test: Inhibition of L-cystine crystallization in aqueous solution assessed as ratio of step velocity in presence of compound to step velocity measured initially in absence of compound at 45 uM by atomic force microscopic analysis; in short: as §1
Cystine [4] = test: Inhibition of L-cystine crystallization in millipore water at room temperature incubated for 72 hrs
In short: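 Supersaturated L-cystine (2.9 mM) in Millipore water was incubated with varying inhibitor concentrations for 72 h at room temperature and then centrifuged. L-cystine remaining in the supernatant was measured. EC50 was taken from dose–response curves as the concentration giving 50% inhibition of crystallization.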

[5] = Drug metabolism in Slc3a1-knockout mouse assessed as (2R)-2-amino-3-[[(2R)-2-amino-3-(1,8-diazaspiro[4.5]decan-8-yl)-3-oxo-propyl]disulfanyl]propanoic acid metabolite formation; format: ADME
[6] = Oral bioavailability in Slc3a1-knockout mouse by measuring (2R)-2-amino-3-[[(2R)-2-amino-3-(1,8-diazaspiro[4.5]decan-8-yl)-3-oxo-propyl]disulfanyl]propanoic acid metabolite at 150 micromol/kg or 30 micromol/kg measured upto 24 hrs by LC-MS/MS analysis; format: ADME, organism-based; settings: in vivo, at 150 µmol/kg
In short: (§2)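 Male Slc3a1-knockout mice (4 per route) dosed once by oral gavage in normal saline (150 μmol/kg) or by tail vein injection (30 μmol/kg). Saphenous-vein blood drawn into heparinized capillaries before dosing and at 5, 15, 30 min and 1, 4, 8, 24 h. Plasma stored at −80 °C. Parent and mixed-disulfide metabolite M1 quantitated by LC-MS/MS against synthetic M1. Oral bioavailability derived from oral versus iv exposure.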

[7] = Oral bioavailability in Slc3a1-knockout mouse by measuring total parent compound and (2R)-2-amino-3-[[(2R)-2-amino-3-(1,8-diazaspiro[4.5]decan-8-yl)-3-oxo-propyl]disulfanyl]propanoic acid metabolite at 150 micromol/kg or 30 micromol/kg measured upto 24 hrs by LC-MS/MS analysis; format: ADME, organism-based; settings: in vivo, at 150 µmol/kg; in short: as §2
[8] = Oral bioavailability in Slc3a1-knockout mouse at 150 micromol/kg or 30 micromol/kg measured upto 24 hrs by LC-MS/MS analysis; format: ADME, organism-based; settings: in vivo, at 150 µmol/kg; in short: as §2
[9] = Observed apparent oral clearance in Slc3a1-knockout mouse at 150 micromol/kg or 30 micromol/kg measured upto 24 hrs by LC-MS/MS analysis; format: ADME; settings: in vivo, dose 150 µmol/kg; in short: as §2
[10] = Drug level in SLC3A1-knockout mouse urine assessed as (2R)-2-amino-3-[[(2R)-2-amino-3-(1,8-diazaspiro[4.5]decan-8-yl)-3-oxo-propyl]disulfanyl]propanoic acid metabolite concentration in urine at 150 micromol/kg, po measured after 24 hrs; format: ADME, organism-based; settings: in vivo, dose 150 µmol/kg, read-out: Ct
In short: (§3)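 Urine was collected 24 and 48 h after dosing. Parent and mixed-disulfide metabolite were measured, with the metabolite quantitated against chemically synthesized standard.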

[11] = Toxicity in SLC3A1-knockout male mouse assessed as increase in body weight at 150 micromol/kg, po administered daily for 8 weeks; format: organism-based; settings: in vivo, 1344 h, at 150 µmol/kg
[12] = Toxicity in SLC3A1-knockout male mouse assessed as body weight at 150 micromol/kg, po administered daily for 8 weeks (reference value: 20.3 +/- 2.1 g); format: organism-based; settings: in vivo, 1344 h, dose 150 µmol/kg
[13] = AUC (0 to t) in Slc3a1-knockout mouse by measuring (2R)-2-amino-3-[[(2R)-2-amino-3-(1,8-diazaspiro[4.5]decan-8-yl)-3-oxo-propyl]disulfanyl]propanoic acid metabolite at 150 micromol/kg, po or 30 micromol/kg, iv measured upto 24 hrs by LC-MS/MS analysis; format: ADME, organism-based; settings: in vivo, dose 150 µmol/kg; in short: as §2
[14] = Observed apparent oral clearance in Slc3a1-knockout mouse by measuring (2R)-2-amino-3-[[(2R)-2-amino-3-(1,8-diazaspiro[4.5]decan-8-yl)-3-oxo-propyl]disulfanyl]propanoic acid metabolite at 150 micromol/kg or 30 micromol/kg measured upto 24 hrs by LC-MS/MS analysis; format: ADME; settings: in vivo, dose 150 µmol/kg; in short: as §2
[15] = AUC (0 to t) in Slc3a1-knockout mouse at 150 micromol/kg, po or 30 micromol/kg, iv measured upto 24 hrs by LC-MS/MS analysis; format: ADME, organism-based; settings: in vivo, dose 150 µmol/kg; in short: as §2
[16] = Drug level in SLC3A1-knockout mouse urine assessed as (2R)-2-amino-3-[[(2R)-2-amino-3-(1,8-diazaspiro[4.5]decan-8-yl)-3-oxo-propyl]disulfanyl]propanoic acid metabolite concentration in urine at 30 micromol/kg, iv measured after 24 hrs; format: ADME, organism-based; settings: in vivo, dose 30 µmol/kg, read-out: Ct; in short: as §3
Cystine [17] = test: In-vivo inhibition of L-cystine crystallization in SLC3A1-knockout male mouse assessed as reduction in stone formation in bladder at 150 micromol/kg, po administered daily for 8 weeks; format: functional, organism-based; parameters: scale not given: the % may be the effect or the level left; settings: dose 150.0 µmol/kg
[18] = Cmax in Slc3a1-knockout mouse at 150 micromol/kg, po or 30 micromol/kg, iv measured upto 24 hrs by LC-MS/MS analysis; format: ADME, organism-based; settings: in vivo, dose 150 µmol/kg; in short: as §2
[19] = (§4) Half life in Slc3a1-knockout mouse by measuring (2R)-2-amino-3-[[(2R)-2-amino-3-(1,8-diazaspiro[4.5]decan-8-yl)-3-oxo-propyl]disulfanyl]propanoic acid metabolite at 150 micromol/kg, po or 30 micromol/kg, iv measured upto 24 hrs by LC-MS/MS analysis; format: ADME, organism-based; settings: in vivo, dose 150 µmol/kg; in short: as §2
[20] = as §4, with “Observed apparent volume of distribution during terminal phase” for “Half life”; format: ADME, organism-based; settings: in vivo, dose 150 µmol/kg; in short: as §2
[21] = Half life in Slc3a1-knockout mouse at 150 micromol/kg, po or 30 micromol/kg, iv measured upto 24 hrs by LC-MS/MS analysis; format: ADME, organism-based; settings: in vivo, dose 150 µmol/kg; in short: as §2
[22] = Observed apparent volume of distribution during terminal phase in Slc3a1-knockout mouse at 150 micromol/kg, po or 30 micromol/kg, iv measured upto 24 hrs by LC-MS/MS analysis; format: ADME, organism-based; settings: in vivo, dose 150 µmol/kg; in short: as §2
[23] = Toxicity in SLC3A1-knockout male mouse assessed as animal death at 150 micromol/kg, po administered daily for 4 weeks; format: organism-based; settings: in vivo, 672 h, dose 150 µmol/kg
[24] = AUC (0 to t) in Slc3a1-knockout mouse by measuring total parent compound and (2R)-2-amino-3-[[(2R)-2-amino-3-(1,8-diazaspiro[4.5]decan-8-yl)-3-oxo-propyl]disulfanyl]propanoic acid metabolite at 150 micromol/kg, po or 30 micromol/kg, iv measured upto 24 hrs by LC-MS/MS analysis; format: ADME, organism-based; settings: in vivo, dose 150 µmol/kg; in short: as §2
[25] = Toxicity in SLC3A1-knockout male mouse assessed as animal death at 150 micromol/kg, po administered daily for 8 weeks; format: organism-based; settings: in vivo, 1344 h, dose 150 µmol/kg
In short: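 Slc3a1-knockout male mice, 6 weeks old, bred by Slc3a1 × Slc3a1 mating; one pup per mating treated, one or more littermates as controls. Compound dissolved in water (18.9 mg/mL) and given by daily gavage of 100 μL (150 μmol/kg) for 8 weeks; controls received 100 μL water. Mice were sacrificed at study end, and kidneys and bladders were weighed.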

[26] = Cmax in Slc3a1-knockout mouse by measuring (2R)-2-amino-3-[[(2R)-2-amino-3-(1,8-diazaspiro[4.5]decan-8-yl)-3-oxo-propyl]disulfanyl]propanoic acid metabolite at 150 micromol/kg, po or 30 micromol/kg, iv measured upto 24 hrs by LC-MS/MS analysis; format: ADME, organism-based; settings: in vivo, dose 150 µmol/kg; in short: as §2

COC(=O)[C@@H](N)CSSC[C@H](N)C(=O)OC
Ratio (Cystine [1]): 0.4 | Ratio (Cystine [2]): 0.27 | Ratio (Cystine [3]): 0.21 | EC50 (Cystine [4]): 3.53 µM

CN1CCN(C(=O)[C@@H](N)CSSC[C@H](N)C(=O)N2CCN(C)CC2)CC1
Ratio (Cystine [1]): 0.52 | Ratio (Cystine [2]): 0.32 | Drug metabolism [5]: metabolite_detected | Ratio (Cystine [3]): 0.3 | F [6]: 25% | F [7]: 18% | F [8]: 2.3% | EC50 (Cystine [4]): 0.0598 µM

N[C@@H](CSSC[C@H](N)C(=O)N1CCC2(CCCN2)CC1)C(=O)N1CCC2(CCCN2)CC1
CL/F_obs [9]: 0.008 micromol/kg/nmol/L/hr | concentration [10]: 2.1 µM | Activity [11]: 14.6% | Activity [12]: 20.3 g | AUCt [13]: 40.963 µM·h | Ratio (Cystine [1]): 0.01 | CL/F_obs [14]: 0.003 micromol/kg/nmol/L/hr | Ratio (Cystine [2]): 0.04 | Drug metabolism [5]: metabolite_detected | AUCt [15]: 18.542 µM·h | concentration [16]: 1 µM | Activity (Cystine [17]): 8% | Cmax [18]: 11.4 µM | t1/2 [19]: 2.4 h | Vz/F obs [20]: 0.0108 micromol/kg/nmol/L | Ratio (Cystine [3]): 0.01 | F [6]: 27% | t1/2 [21]: 0.6 h | Vz/F_obs [22]: 0.007 micromol/kg/nmol/L | Activity [23]: Non-toxic | AUCt [24]: 59.505 µM·h | F [7]: 22% | Activity [25]: Non-toxic | F [8]: 16% | Cmax [26]: 16.9 µM | EC50 (Cystine [4]): 0.0295 µM
